Source: PubChem BioAssay (several laboratories)
MEKK2 WT-MEK5 – raises or lowers MEK5 binding to wildtype human MEKK2 PB1 domain; Q9Y2U5; bead flow cytometry, Alexa488-MEK5 binding to MEKK2 WT; actives lie on both sides; binding response (% of control), % at 10 µM; hit rate 1.1% among 290,000; AID 1531; in the data active = binding response below about 67% or above about 130%
Dynein cargo inh – dynein cargo transport inhibition; 3617.4 mouse cells, GR-EGFP nuclear translocation imaging; test concentration mostly 20 µM; stimulated with dexamethasone, 1 µM; active compounds read low; hit rate 0.47% among 220,000; z-score, hits read low;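 active = plate z-score of nuclear minus cytoplasmic receptor signal below a set negative limit, without overly bright fluorescence or cell loss, cut at about -3.5 in these data, passing the limit was not always enough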;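 also: z-score of nuclear minus cytoplasmic ring GR-EGFP intensity difference per well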
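Schedule: 48 h induction, then 1 h compound, then 30 min agonist, 37 °C. Buffer or medium: tetracycline-free induction medium containing charcoal-stripped FBS. Reagent: 1.0 µM final dexamethasone stimulus. Evaluation: nuclear versus cytoplasmic GR-EGFP signal, averaged per well. Signal: high-content fluorescence imaging after fixation.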
Beta2AR agonist – agonists of human beta-2 adrenergic receptor inducing internalization; P07550; Am2.2-beta2AR cells, FAP receptor internalization, flow cytometry; response, % (test concentration not listed); AID 504454; hit rate 0.43% among 340,000;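 active = response above a set limit, near 3 SD of response in nonfluorescent compounds, cut at about 42% in these data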
Target sequence (P07550 whole entry, looked up): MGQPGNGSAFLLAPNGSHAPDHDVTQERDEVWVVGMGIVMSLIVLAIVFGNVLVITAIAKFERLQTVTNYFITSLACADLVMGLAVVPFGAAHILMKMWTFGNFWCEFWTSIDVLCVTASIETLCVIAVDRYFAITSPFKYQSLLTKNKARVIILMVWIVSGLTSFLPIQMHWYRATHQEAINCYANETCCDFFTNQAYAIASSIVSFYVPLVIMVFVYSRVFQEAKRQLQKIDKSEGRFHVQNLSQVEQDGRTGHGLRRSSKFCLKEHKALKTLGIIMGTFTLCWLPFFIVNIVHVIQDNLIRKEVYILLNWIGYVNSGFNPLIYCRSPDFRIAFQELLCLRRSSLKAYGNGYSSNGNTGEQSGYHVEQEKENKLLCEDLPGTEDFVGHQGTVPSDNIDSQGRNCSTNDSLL
MEKK3 PB1 HTS – modulators (inhibitors or enhancers) of MEK5 binding to human MEKK3 PB1 domain; hit rate 1.4% among 290,000; Q99759; bead-based flow cytometry, Alexa488-MEK5 binding to MEKK3; actives lie on both sides; 0 = blocked by unlabeled MEK5, 100 = vehicle; binding response (% of control), % at 10 µM;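 active = binding response more than 3 SD above or below the average of its plate-row segment, actives on both sides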;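 also: Alexa488 bead fluorescence after subtracting the streptavidin-only scavenger bead signal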
MEKK2 mut-MEK5 – signal of MEK5 binding to mutant human MEKK2 PB1 domain | hit rate 0.35% among 290,000 | AID 1530 | percent response, % at 10 µM | bead flow cytometry, Alexa488-MEK5 binding to MEKK2 mutant; in the data active = percent response above about 24%, passing the limit was not always enough
ATG4B inh – ATG4B (human) cysteine protease inhibition; Q9Y4P1; ATG4B cleavage of LC3-PLA2, NBD-HPC fluorescence, 1 h; AID 504462; hit rate 0.51% among 340,000; inhibition, % at 8.33 µM; in the data active = inhibition above about 40%
MEKK2wt confirm – raises or lowers MEK5 binding to wildtype human MEKK2, retest; shares compounds with MEKK3 PB1 HTS; bead flow cytometry, Alexa488-MEK5 binding to MEKK2 WT; actives lie on both sides; binding response (% of control), % at 10 µM; hit rate 2.4% among 5,900; AID 1892; in the data active = binding response below about 16% or above about 210%; inactive = in between
MEKK2mut-MEK5 – signal of MEK5 binding to mutant human MEKK2, retest. shares compounds with MEKK3 PB1 HTS. bead flow cytometry, Alexa488-MEK5 binding to MEKK2 mutant. percent response, % at 10 µM. hit rate 2% among 5,900. AID 1893; in the data active = percent response mostly above about 71%, no sharp cut-off; inactive = mostly below about 38%;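 also: higher means compound restores mutant binding toward wildtype level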
MEKK3 confirm – confirmation of inhibitors of MEK5 binding to human MEKK3; binding response (% of control), % at 10 µM; bead flow cytometry, Alexa488-MEK5 binding to MEKK3; active compounds read low; shares compounds with MEKK3 PB1 HTS; hit rate 1.8% among 5,900;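 active = binding response below 72% of control, or above a set upper limit, though filed actives all read lower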;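 also: 100% = DMSO only wells and 0% = binding blocked by excess unlabeled MEK5; lower values mean stronger disruption of MEK5 binding to MEKK3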
* marks the source's active call; other numbers are inactive results; x = no result given; [ ] = remark or other dose. Only some compounds are listed: those with a hit (about 2.9% of all), similar ones and a draw of the others.

SMILES	MEKK2 WT-MEK5	Dynein cargo inh	Beta2AR agonist	MEKK3 PB1 HTS	MEKK2 mut-MEK5	ATG4B inh	MEKK2wt confirm	MEKK2mut-MEK5	MEKK3 confirm
CCOc1cc(CNCCc2ccc(S(N)(=O)=O)cc2)cc(Cl)c1OCc1ccccc1	206*	-3	31	105	36*	-11	130	16	103
O=C(/C=C/c1ccc(Cl)cc1)Nc1ccc(CN2CCOCC2)cc1	140*	1.3	1	106	31	6	111	3	102
N#Cc1ccc(NC(=O)Nc2cccc(C#N)c2)cc1	107	0.64	13	106	6	-3	x	x	x
COc1ccc(-c2nsc3c(SCc4ccccc4)ncnc23)cc1	107	0.58	1	144*	0	0	97	1	101
CCCCC(=O)N1C/C=C\C(c2ccc(OC)cc2)N(Cc2ccc(F)cc2)C(=O)C1 (stereo not drawn)	100	-0.17	-5	107	7	5	x	x	x
O=C(O)c1sccc1S(=O)(=O)N1CCN(c2ccc(C(F)(F)F)cn2)CC1	93	-0.046	-2	97	-2	7	x	x	x
CSc1ccc(/C=N/NC(=O)CN2CCN(Cc3ccc(Cl)cc3)CC2)cc1	111	0.068	-9	137*	2	-16	111	9	103
COc1ccccc1C1c2ccc3ccccc3c2Oc2ncn(CCN(C)C)c(=N)c21 (stereo not drawn)	153*	x	14	115	32*	-16	150	29	107
O=C(C1CCCN(S(=O)(=O)c2ccccc2[N+](=O)[O-])C1)N1CCN(c2ccccc2)CC1 (stereo not drawn)	101	0.18	-1	88	-7	-15	x	x	x
Fc1ccccc1Nc1nc(NCc2ccco2)nc(N2CCOCC2)n1	107	0.9	2	102	6	5	x	x	x
CC1CCCC(NC(=O)CSc2nnnn2C)C1C (stereo not drawn)	-8.0*[inhibitor]	0.69	1	0.0*[inhibitor]	-23	-7	102	6	105
CCCCC1=C([O-])C2N=CC=CC2=[N+](c2ccccn2)C1=O (stereo not drawn)	102	0.071	-1	138*	0	-7	35	-25	82
COc1cc(/C=N/NC(=O)CCc2c(C)n[nH]c2C)ccc1O	111	-0.28	-2	123*	6	-11	104	5	104
COc1cc(Cl)cc2c1Sc1ccccc1/C2=C/CCN(C)C	167*	-3	26	81	19	11	154	46	108
Cc1cc(C)cc(-c2nnc(SCC(=O)c3ccc4c(c3)OCCO4)o2)c1	100	-1	5	111	4	0	x	x	x
CN(C)c1ccc(C(CN)c2c[nH]c3ccccc23)cc1 (stereo not drawn)	110	1.5	4	69*[inhibitor]	0	-5	131	18	97
CCCCN(C(=O)C(C)Oc1ccc(Br)cc1)c1c(N)n(CC(C)C)c(=O)[nH]c1=O (stereo not drawn)	x	x	13	x	x	-5	x	x	x
CCC(C)NC(=O)Cc1cn(C)c2ccccc12 (stereo not drawn)	3.0*[inhibitor]	-0.85	2	3.0*[inhibitor]	-14	-11	102	-12	96
CCC1(C)Cc2c(C#N)c(N)n(-c3ccccc3)c(=S)c2CO1 (stereo not drawn)	98	-0.38	-4	103	-1	-2	x	x	x
CN(/N=C/c1ccncc1)c1cnc2ccccc2n1	88	-0.95	-1	74*[inhibitor]	-2	-11	104	3	104
COc1cc2cncc(Cc3ccc(Cl)cc3)c2cc1OC	x	x	-3	x	x	-16	x	x	x
O=C1C=C(NNC(=O)c2cccnc2)CC(c2ccco2)C1 (stereo not drawn)	96	1	-4	100	1	-6	x	x	x
